# From ChEMBL document CHEMBL1154647, “Synthesis, spectral characterization and biological evaluation of phosphorylated derivatives of galanthamine” (Eur J Med Chem, 2010)
# Test system: Brain
# Assay: Antioxidant activity in Wistar rat brain assessed as reduction in glutathione content
# Assay type: functional, tissue-based
# Conditions: not given
# In short: (§1)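 Wistar rat brain was homogenised 1:40 (w/v) in 0.1 M phosphate buffer, pH 7.4, with 1 mM EDTA. Total glutathione (GSH + GSSG) and reduced GSH were assayed spectrophotometrically from optical density, using net rate against a standard-curve slope and intercept, times a dilution factor. Homogenate protein was measured by the Lowry method.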
row,SMILES,EC50
1,COc1ccc2c3c1O[C@H]1C[C@@H](OP(=O)(NCCO)Oc4ccc([N+](=O)[O-])cc4)C=C[C@@]31CCN(C)C2 (stereo not given in full),1.08 µg/mL

# Test system: Brain
# Assay: Antioxidant activity in Wistar rat brain assessed as glutathione content
# Assay type: functional
# Conditions: not given
# In short: as §1
row,SMILES,Activity
1,COc1ccc2c3c1O[C@H]1C[C@@H](OP(=O)(NCCO)Oc4ccc([N+](=O)[O-])cc4)C=C[C@@]31CCN(C)C2 (stereo not given in full),4.72 µg/mL

# Molecular target: not listed separately
# Assay: Inhibition of superoxide dismutase in Wistar rat brain
# Assay type: tissue-based
# Conditions: not given
row,SMILES,EC50
1,COc1ccc2c3c1O[C@H]1C[C@@H](OP(=O)(NCCO)Oc4ccc([N+](=O)[O-])cc4)C=C[C@@]31CCN(C)C2 (stereo not given in full),2.57 µg/mL

# Test system: Staphylococcus aureus
# Assay: Antibacterial activity against Staphylococcus aureus at 2 mg/mL after 18 hrs by disc diffusion assay
# Assay type: functional
# Conditions: read-out: IZ
# In short: (§2)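 Bacteria were grown in nutrient broth at 37 °C for 18 h on a rotary shaker at 150 rpm. Compounds were dissolved in DMF. Nutrient agar plates were dried at 35–36 °C for about 30 min, and test strains were spread on the surface. Discs were applied, and plates were inverted and incubated at 37 °C. A DMF blank was run.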
row,SMILES,zone of inhibition at 2000 µg/mL
1,COc1ccc2c3c1O[C@H]1C[C@@H](OP(=O)(NCCO)Oc4ccc([N+](=O)[O-])cc4)C=C[C@@]31CCN(C)C2 (stereo not given in full),3.94 mm

# Test system: Bacillus subtilis
# Assay: Antibacterial activity against Bacillus subtilis at 2 mg/mL after 18 hrs by disc diffusion assay
# Assay type: functional
# Conditions: read-out: IZ
# In short: as §2
row,SMILES,zone of inhibition at 2000 µg/mL
1,COc1ccc2c3c1O[C@H]1C[C@@H](OP(=O)(NCCO)Oc4ccc([N+](=O)[O-])cc4)C=C[C@@]31CCN(C)C2 (stereo not given in full),4.16 mm

# Test system: Escherichia coli
# Assay: Antibacterial activity against Escherichia coli at 2 mg/mL after 18 hrs by disc diffusion assay
# Assay type: functional
# Conditions: read-out: IZ
# In short: as §2
row,SMILES,zone of inhibition at 2000 µg/mL
1,COc1ccc2c3c1O[C@H]1C[C@@H](OP(=O)(NCCO)Oc4ccc([N+](=O)[O-])cc4)C=C[C@@]31CCN(C)C2 (stereo not given in full),4.44 mm

# Test system: Brain
# Assay: Antioxidant activity in Wistar rat brain assessed as superoxide dismutase content
# Assay type: functional
# Conditions: not given
row,SMILES,Activity
1,COc1ccc2c3c1O[C@H]1C[C@@H](OP(=O)(NCCO)Oc4ccc([N+](=O)[O-])cc4)C=C[C@@]31CCN(C)C2 (stereo not given in full),29.37 µg/mL

# Molecular target: T1, Catalase (Rattus norvegicus, UniProt P04762)
# T1 sequence (P04762 whole entry): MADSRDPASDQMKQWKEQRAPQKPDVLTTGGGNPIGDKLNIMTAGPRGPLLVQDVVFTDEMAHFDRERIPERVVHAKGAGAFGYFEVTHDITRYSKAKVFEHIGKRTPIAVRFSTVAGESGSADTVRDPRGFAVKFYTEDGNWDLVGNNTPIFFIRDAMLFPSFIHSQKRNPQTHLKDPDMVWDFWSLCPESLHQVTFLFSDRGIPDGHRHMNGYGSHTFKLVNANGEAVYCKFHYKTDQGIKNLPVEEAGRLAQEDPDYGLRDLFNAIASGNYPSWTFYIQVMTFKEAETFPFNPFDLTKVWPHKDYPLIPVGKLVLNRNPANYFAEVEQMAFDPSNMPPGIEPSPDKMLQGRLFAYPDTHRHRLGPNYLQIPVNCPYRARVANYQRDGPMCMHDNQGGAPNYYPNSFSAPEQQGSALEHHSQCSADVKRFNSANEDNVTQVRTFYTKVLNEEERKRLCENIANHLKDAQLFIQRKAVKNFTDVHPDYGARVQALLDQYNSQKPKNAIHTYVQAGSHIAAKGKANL
# Assay: Inhibition of catalase in Wistar rat brain
# Conditions: not given
row,SMILES,EC50
1,COc1ccc2c3c1O[C@H]1C[C@@H](OP(=O)(NCCO)Oc4ccc([N+](=O)[O-])cc4)C=C[C@@]31CCN(C)C2 (stereo not given in full),4.94 µg/mL

# Test system: Brain
# Assay: Antioxidant activity in Wistar rat brain assessed as lipid peroxidation
# Assay type: functional, tissue-based
# Conditions: not given
row,SMILES,Activity
1,COc1ccc2c3c1O[C@H]1C[C@@H](OP(=O)(NCCO)Oc4ccc([N+](=O)[O-])cc4)C=C[C@@]31CCN(C)C2 (stereo not given in full),72.5 µg/mL

# Test system: Klebsiella pneumoniae
# Assay: Antibacterial activity against Klebsiella pneumoniae after 18 hrs
# Assay type: functional
# Conditions: not given
row,SMILES,MIC
1,COc1ccc2c3c1O[C@H]1C[C@@H](OP(=O)(NCCO)Oc4ccc([N+](=O)[O-])cc4)C=C[C@@]31CCN(C)C2 (stereo not given in full),0.42 µg/mL

# Test system: Klebsiella pneumoniae
# Assay: Antibacterial activity against Klebsiella pneumoniae at 2 mg/mL after 18 hrs by disc diffusion assay
# Assay type: functional
# Conditions: read-out: IZ
# In short: as §2
row,SMILES,zone of inhibition at 2000 µg/mL
1,COc1ccc2c3c1O[C@H]1C[C@@H](OP(=O)(NCCO)Oc4ccc([N+](=O)[O-])cc4)C=C[C@@]31CCN(C)C2 (stereo not given in full),5.44 mm

# Test system: Escherichia coli
# Assay: Antibacterial activity against Escherichia coli after 18 hrs
# Assay type: functional
# Conditions: not given
row,SMILES,MIC
1,COc1ccc2c3c1O[C@H]1C[C@@H](OP(=O)(NCCO)Oc4ccc([N+](=O)[O-])cc4)C=C[C@@]31CCN(C)C2 (stereo not given in full),0.44 µg/mL

# Test system: Klebsiella pneumoniae
# Assay: Antibacterial activity against Klebsiella pneumoniae at 1 mg/mL after 18 hrs by disc diffusion assay
# Assay type: functional
# Conditions: read-out: IZ
# In short: as §2
row,SMILES,zone of inhibition at 1000 µg/mL
1,COc1ccc2c3c1O[C@H]1C[C@@H](OP(=O)(NCCO)Oc4ccc([N+](=O)[O-])cc4)C=C[C@@]31CCN(C)C2 (stereo not given in full),2.43 mm

# Test system: Staphylococcus aureus
# Assay: Antibacterial activity against Staphylococcus aureus after 18 hrs
# Assay type: functional
# Conditions: not given
row,SMILES,MIC
1,COc1ccc2c3c1O[C@H]1C[C@@H](OP(=O)(NCCO)Oc4ccc([N+](=O)[O-])cc4)C=C[C@@]31CCN(C)C2 (stereo not given in full),0.81 µg/mL

# Test system: Brain
# Assay: Antioxidant activity in Wistar rat brain assessed as inhibition of lipid peroxidation
# Assay type: functional, tissue-based
# Conditions: not given
row,SMILES,EC50
1,COc1ccc2c3c1O[C@H]1C[C@@H](OP(=O)(NCCO)Oc4ccc([N+](=O)[O-])cc4)C=C[C@@]31CCN(C)C2 (stereo not given in full),2.81 µg/mL

# Test system: Brain
# Assay: Antioxidant activity in Wistar rat brain assessed as catalase content
# Assay type: functional
# Conditions: not given
row,SMILES,Activity
1,COc1ccc2c3c1O[C@H]1C[C@@H](OP(=O)(NCCO)Oc4ccc([N+](=O)[O-])cc4)C=C[C@@]31CCN(C)C2 (stereo not given in full),284.32 µg/mL

# Test system: Escherichia coli
# Assay: Antibacterial activity against Escherichia coli at 1 mg/mL after 18 hrs by disc diffusion assay
# Assay type: functional
# Conditions: read-out: IZ
# In short: as §2
row,SMILES,zone of inhibition at 1000 µg/mL
1,COc1ccc2c3c1O[C@H]1C[C@@H](OP(=O)(NCCO)Oc4ccc([N+](=O)[O-])cc4)C=C[C@@]31CCN(C)C2 (stereo not given in full),1.62 mm

# Test system: Bacillus subtilis
# Assay: Antibacterial activity against Bacillus subtilis at 1 mg/mL after 18 hrs by disc diffusion assay
# Assay type: functional
# Conditions: read-out: IZ
# In short: as §2
row,SMILES,zone of inhibition at 1000 µg/mL
1,COc1ccc2c3c1O[C@H]1C[C@@H](OP(=O)(NCCO)Oc4ccc([N+](=O)[O-])cc4)C=C[C@@]31CCN(C)C2 (stereo not given in full),1.53 mm

# Test system: Bacillus subtilis
# Assay: Antibacterial activity against Bacillus subtilis after 18 hrs
# Assay type: functional
# Conditions: not given
row,SMILES,MIC
1,COc1ccc2c3c1O[C@H]1C[C@@H](OP(=O)(NCCO)Oc4ccc([N+](=O)[O-])cc4)C=C[C@@]31CCN(C)C2 (stereo not given in full),0.21 µg/mL

# Test system: Staphylococcus aureus
# Assay: Antibacterial activity against Staphylococcus aureus at 1 mg/mL after 18 hrs by disc diffusion assay
# Assay type: functional
# Conditions: read-out: IZ
# In short: as §2
row,SMILES,zone of inhibition at 1000 µg/mL
1,COc1ccc2c3c1O[C@H]1C[C@@H](OP(=O)(NCCO)Oc4ccc([N+](=O)[O-])cc4)C=C[C@@]31CCN(C)C2 (stereo not given in full),1.59 mm
